These results are taken from ChEMBL document CHEMBL4138115, “An evaluation of Minor Groove Binders as anti-fungal and anti-mycobacterial therapeutics” (Eur J Med Chem, 2017).

pEC50: −log10 of the molar value. Converted amounts (≈) assume the structure as drawn.

Data set [1] is described as follows: Selectivity index, ratio of CC50 for cytotoxicity against HEK293 cells to MIC50 for antimycobacterial activity against GFP labelled Mycobacterium tuberculosis H37Rv. As to conditions: human, read-out: Selectivity Index. It is filed as toxicity, cell-based.
A further data set relates to Cryptococcus neoformans. Kind of data set: Antifungal activity against Cryptococcus neoformans ATCC 208821 after 24 hrs by resazurin dye-based two-fold serial dilution assay. It is filed as functional.
Data set [2] can be described thus: Lipophilicity of the compound assessed as retention time by HPLC method. It is filed as physicochemical. Summed up: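 Reverse-phase C18 HPLC with water and acetonitrile, each containing 0.1% TFA. Gradient runs from 100% water to 100% acetonitrile over 1 h; lipophilicity reported as retention time in minutes.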
For data set [3], the system named is Trypanosoma brucei brucei. Kind of data set: Antiparasitic activity against Trypanosoma brucei brucei Lister 427 after 48 hrs by Alamar blue assay. The conditions noted are these: Lister 427, 48 h. The format is functional, organism-based. Put shortly:
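Bloodstream-form Lister 427 in HMI-9 with 10% heat-inactivated FBS, counted by haemocytometer and seeded at 2 × 10⁴ cells/mL over serial compound dilutions. After 48 h at 37 °C, 5% CO₂, resazurin (0.49 mM solution in PBS) added for a further 24 h. Fluorescence ex 544/em 590 nm; EC50 from curve fit. Duplicates, at least three independent occasions.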
A general note: The colour change of resazurin is a common sign of viable cells or microbes.

Data set [4] relates to Mycobacterium tuberculosis. Kind of data set: Antimycobacterial activity against GFP labelled Mycobacterium tuberculosis H37Rv up to 14 days by fluorescence assay. It is filed as functional. The conditions noted are these: 336 h. Put shortly: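 GFP-labelled Mtb H37Rv at 1 × 10^5 CFU/well in 7H9 broth with 10% OADC and 25 kanamycin. Two-fold compound dilutions were tested. Incubated at 37 °C without shaking.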

In the next data set the test system is Staphylococcus aureus. Nature of the data set: Antibacterial activity against methicillin-resistant Staphylococcus aureus ATCC 43300 after 18 hrs by two-fold serial dilution assay. The format is functional. The conditions noted are these: ATCC 43300, 18 h. Summed up:
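MRSA ATCC 43300 grown overnight in cation-adjusted Mueller Hinton broth at 37 °C, diluted 40-fold, grown 1.5–3 h to mid-log. Inoculated at 5 × 10⁵ CFU/mL into two-fold compound dilutions (final 32–0.25 range). Incubated 18 h at 37 °C without shaking; OD600 read. Inhibition normalised to media-only and untreated-bacteria controls. MIC taken as lowest concentration giving ≥80% inhibition; duplicates (n = 2).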

The test system of another data set is Trypanosoma congolense. Nature of the data set: Antiparasitic activity against Trypanosoma congolense IL3000 after 69 hrs by Alamar blue assay. It is filed as functional, organism-based. As to conditions: IL3000, 69 h. Put shortly:
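Bloodstream-form IL3000 counted electronically and seeded at 1.25 × 10⁵ trypanosomes/ml into threefold serial compound dilutions. Kept 69 h at 34 °C, 5% CO₂, then resazurin (12.5 mg per 100 mL PBS) added for 3 h. Fluorescence ex 536/em 588 nm gives EC50. Three separate assay runs.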

Another data set relates to Salmon testes DNA. Kind of data set: Binding affinity to wild type salmon sperm DNA assessed as change in melting temperature at 10 uM. It is filed as nucleic-acid assay. The conditions noted are these: Salmonidae.
A short description of data set [5]: Cytotoxicity against HEK293 cells reduction in cell viability after 20 hrs by resazurin dye based fluorescence assay. The conditions noted are these: human. Put shortly: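 HEK-293 cells at 4000 per well in DMEM with 10% FBS, exposed to two-fold dilutions from 32 to 0.25 (final) for 20 h at 37 °C, 5% CO₂. Resazurin added (100 final) for 3 h more; fluorescence ex 560/em 590 nm. CC50 is the concentration giving 50% cytotoxicity. Duplicates.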

In another data set the test system is Candida albicans. Kind of data set: Antifungal activity against Candida albicans ATCC 90028 after 24 hrs by resazurin dye-based two-fold serial dilution assay. It is filed as functional. As to conditions: ATCC 90028, 24 h.

For `CC(C)CCc1sc(NC(=O)c2cc(NC(=O)c3cc(NC(=N)c4cccc(F)c4)cn3C)cn2C)nc1C(=O)NCCCN(C)C`, in [1], the selectivity ratio came out at 25. Also, the MIC70 against Cryptococcus neoformans came to 8 µg/mL (≈ 12.1 µM). For the same compound, the Retention_time in data set [2] was 26.2 min. The figures for the pEC50 (in data set [3]; in the data set with Trypanosoma congolense) were 4.74 and 5.26, respectively. Also, the MIC99 (in general, an inhibitory concentration at the 99% level, which refers to growth in some studies and to a panel of isolates in others) in [4] stood at 3.1 µg/mL (≈ 4.67 µM). The MIC80 (commonly the lowest concentration that inhibits either 80% of growth or 80% of the strains tested, depending on the study) in the data set with Staphylococcus aureus is 8 µg/mL (≈ 12.1 µM); in the data set with Candida albicans, greater than 32 µg/mL. Moreover, the thermal shift (ΔTm) (commonly the change in melting temperature against a reference sample) in the data set with Salmon testes DNA came to 4 °C. For the same compound, in data set [5], the CC50 – broadly, the concentration giving 50% cytotoxicity – at 20 h was 18 µg/mL (≈ 27.1 µM).
Regarding `CC(C)CCc1sc(NC(=O)c2cc(NC(=O)c3cc(NC(=N)c4ccc(F)cc4)cn3C)cn2C)nc1C(=O)NCCCN(C)C`, the selectivity ratio in data set [1] came out at 25. Also, the MIC70 with Cryptococcus neoformans was found to be 4 µg/mL (≈ 6.03 µM). The Retention_time in [2] is reported as 26.2 min. In addition, the pEC50 – broadly, the negative decadic logarithm of the EC50, by convention in mol/L – in [3] is 4.74; in the data set with Trypanosoma congolense, 5.00. The MIC99 in [4] was 3.1 µg/mL (≈ 4.67 µM). Besides, the MIC80 in the data set on Staphylococcus aureus was 8 µg/mL (≈ 12.1 µM); against Candida albicans, greater than 32 µg/mL. In addition, the ΔTm with Salmon testes DNA worked out at 9 °C. Further, it took 18 µg/mL (≈ 27.1 µM) to reach half-maximal cytotoxicity in data set [5] (CC50 at 20 h).
